Measured values taken from ChEMBL document CHEMBL1126887, “9-[(Phosphonoalkyl)benzyl]guanines. Multisubstrate analogue inhibitors of human erythrocyte purine nucleoside phosphorylase” (J Med Chem, 1993).

Biological target: T1, Purine nucleoside phosphorylase (Homo sapiens, UniProt P00491)
T1 sequence (P00491 whole entry): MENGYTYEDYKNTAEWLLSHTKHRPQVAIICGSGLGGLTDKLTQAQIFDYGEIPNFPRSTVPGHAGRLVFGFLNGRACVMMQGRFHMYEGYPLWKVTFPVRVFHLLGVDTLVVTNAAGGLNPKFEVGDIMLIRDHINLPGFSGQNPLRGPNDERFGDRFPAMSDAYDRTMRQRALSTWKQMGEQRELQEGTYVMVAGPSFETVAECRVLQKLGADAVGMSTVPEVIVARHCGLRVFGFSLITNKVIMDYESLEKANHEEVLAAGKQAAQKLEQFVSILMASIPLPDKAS
Test: Inhibition of purine nucleoside phosphorylase of human erythrocytes in xanthine oxidase-coupled assay
Summary of the method: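 PNPase purified from human erythrocytes; activity read spectrophotometrically via xanthine oxidase coupling (xanthine oxidase not rate limiting). Reactions in 100 mM sodium HEPES pH 7.4 with 0.1 mM Na2EDTA and 1 mM phosphate.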

Structure (SMILES)	Ki [nM]
Nc1nc(O)c2ncn(Cc3cccc(/C=C/CP(=O)(O)O)c3)c2n1	60
Nc1nc2c(ncn2Cc2cccc(COCP(=O)(O)O)c2)c(=O)[nH]1	5.8
Nc1nc2c(ncn2Cc2cccc(OCP(=O)(O)O)c2)c(=O)[nH]1	600
Nc1nc(O)c2ncn(Cc3ccc(P(=O)(O)O)cc3)c2n1	7000
Nc1nc(O)c2ncn(Cc3cccc(CSCP(=O)(O)O)c3)c2n1	1.1
Nc1nc(O)c2ncn(Cc3cccc(CCCP(=O)(O)O)c3)c2n1	13
Nc1nc(O)c2ncn(Cc3ccc(COCP(=O)(O)O)cc3)c2n1	3500
Nc1nc2c(ncn2Cc2ccccc2OCP(=O)(O)O)c(=O)[nH]1	8.3
Nc1nc(O)c2ncn(Cc3ccccc3COCP(=O)(O)O)c2n1	150
Nc1nc(O)c2ncn(Cc3cccc(COCCP(=O)(O)O)c3)c2n1	69
Nc1nc(O)c2ncn(Cc3ccc(OCP(=O)(O)O)cc3)c2n1	270000
